# Source: PubChem BioAssay (several laboratories)
# A selection: hits, their analogues and other compounds. The true share with any hit is near 3.3%.
# sPLA2-III inh: human group III sPLA2 inhibitors, primary screen, biochemical, QFRET, BODIPY PC-A2 liposome substrate; Group 3 secretory phospholipase A2 (Homo sapiens), Q9NZ20; QFRET BODIPY PC-A2 liposome hydrolysis, fluorescence; inhibition, % at 12.2 µM; hit rate 0.56% among 370,000; AID 743126, 2013;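 active = inhibition above mean plus 3 SD of compounds lying within the high and low control bounds, cut at about 19% in these data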;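 note: 0% = median of test compound wells and 100% = no enzyme DMSO wells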
# Target sequence (Q9NZ20 whole entry, looked up): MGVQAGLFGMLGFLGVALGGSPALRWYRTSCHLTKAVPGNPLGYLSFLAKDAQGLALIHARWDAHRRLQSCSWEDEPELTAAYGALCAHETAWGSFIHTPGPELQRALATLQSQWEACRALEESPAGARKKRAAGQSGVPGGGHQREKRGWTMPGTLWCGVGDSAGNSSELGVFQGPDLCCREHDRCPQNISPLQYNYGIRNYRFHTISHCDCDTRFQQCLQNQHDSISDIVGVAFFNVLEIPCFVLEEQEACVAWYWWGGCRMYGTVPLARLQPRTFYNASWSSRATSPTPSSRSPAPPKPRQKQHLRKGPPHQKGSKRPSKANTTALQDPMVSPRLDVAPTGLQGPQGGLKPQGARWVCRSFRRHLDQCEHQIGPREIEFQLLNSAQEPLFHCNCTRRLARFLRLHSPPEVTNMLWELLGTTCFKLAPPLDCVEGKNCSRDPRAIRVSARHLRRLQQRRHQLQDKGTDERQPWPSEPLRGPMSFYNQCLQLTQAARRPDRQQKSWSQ
# HTR2A ag: mouse Htr2a agonists via beta-arrestin recruitment, primary screen, cell-based, luminescence | activation, % at 7.6 µM | AID 624169, 2012 | hit rate 0.66% among 360,000 | CHO-K1 mHTR2A beta-arrestin complementation; percent of 30 µM serotonin response;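 active = activation above a run cutoff, the mean activation of all tested compounds plus 3 SD, cut at about 14% in these data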;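 note: 0% = plate median of compound wells and 100% = 30 µM serotonin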
# Lipid droplet: inhibitors of hepatocyte lipid droplet formation, primary screen, imaging, high-throughput imaging, BODIPY stain. AML12 mouse hepatocytes, oleate lipid droplets. hit rate 0.4% among 240,000. inhibition, % at 6.5 µM;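 active = lipid droplet intensity inhibited by at least 50%, with more than 500 cells counted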
#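 Material – AML12 mouse liver cells · Also added – oleate loading, 100 µM · Compound dosing – 6.5 µM single-point dosing · Times – overnight treatment with compound plus oleate · Measured by – fluorescence imaging, 20x objective, two fields per well · Read-out – percent inhibition of filter-corrected integrated lipid droplet intensity per well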
# M18AAP inhibitor: PfM18AAP inhibitors, malaria aminopeptidase, primary screen, biochemical, QFRET, recombinant enzyme | H-Glu-NHMec fluorogenic cleavage | hit rate 1.2% among 290,000 | inhibition, % at 7.35 µM;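 active = inhibition above the campaign mean inhibition over all tested compounds plus 3 SD, cut at about 28% in these data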;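 note: 0% = plate median of test compound wells and 100% = 2 mM ZnCl2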
# Arr AP2 block: inhibitors of beta-arrestin/AP2 binding, primary screen, biochemical, GPCR trafficking, flow cytometry; beta-arrestin 1 C-terminal peptide binding to AP2 beta2-adaptin appendage (human); FITC-arrestin peptide / GST-AP2 beads; AP2 beta2 appendage carries R879A mutation; inhibition, % at 10 µM; hit rate 0.31% among 340,000;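 active = inhibition above a set limit, near 3 SD of compounds lacking own fluorescence, cut at about 54% in these data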;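 note: plate controls were DMSO wells for no effect and 5 µM unlabelled arrestin peptide for full effect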
#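 System: GST-tagged AP2 beta2-adaptin appendage (R879A) on 4 µm glutathione beads / Reagent: FITC-arrestin peptide, 50 nM / Detection: HyperCyt-sampled flow cytometry, FL1 channel, ex 488/em 535 nm / Timing: 12 min plus 1 h, RT / Buffer or medium: PBS plus Tween 20 (0.05%) and BSA (0.1%)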
# CendR NRP1 mod: modulators of CendR peptide binding to NRP-1, primary screen, biochemical, fluorescence polarization, uHTS; Neuropilin-1 (Homo sapiens), O14786; AID 602438, 2012; FAM-RPARPAR peptide binding to NRP-1; hit rate 0.85% among 360,000; inhibition, % at 25 µM;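 active = inhibition or corrected inhibition above about 18%, plus a signal ratio from 0.5 to 1.5, limit read from the data, passing the limit was not always enough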
# Arr-AP2 CP1: inhibitors of arrestin peptide binding to AP2, confirmation, biochemical, cherry pick 1, flow cytometry beads; hit rate 2% among 1,300; shares compounds with Arr AP2 block; GST-AP2 beads, FITC arrestin peptide binding; GST-fused beta2-adaptin appendage, R879A mutant; inhibition, % at 10 µM;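 active = inhibition above a set limit, roughly 3 SD of non-fluorescent compound noise, cut at about 38% in these data; inactive = inhibition at or below that limit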;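 note: loss of bead fluorescence from 50 nM FITC arrestin peptide bound to appendage; 0% = negative control wells and 100% = excess unlabelled arrestin peptide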
# GST GSH counter: GST-fluorescein capture on glutathione beads, confirmation, artefact control for arrestin-AP2 inhibitor project, biochemical, cherry pick 1, flow cytometry. hit rate 2% among 1,300. inhibition, % at 10 µM. GST-fluorescein binding to GSH beads, fluorescence, counter-screen. AID 588338, 2011. shares compounds with Arr AP2 block;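 active = inhibition above 50%, about 3 SD of the inhibition seen with non-fluorescent compounds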;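 note: fluorescein maleimide labelled GST captured on 4 micron glutathione beads; higher means more loss of bead fluorescence from quenching or blocked binding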
# * marks the source's active call; other numbers are inactive results; . = no result shown.
SMILES,sPLA2-III inh,HTR2A ag,Lipid droplet,M18AAP inhibitor,Arr AP2 block,CendR NRP1 mod,Arr-AP2 CP1,GST GSH counter
COc1ccc(CC(NC(C)=O)C(=O)NC2CCN(c3nc(C)cc(C)c3C#N)CC2)cc1 (stereo not given),1,4,4,6,55*,-5,0,-1
Cc1cc(-c2ccccc2)nc(N/N=C/c2ccc([N+](=O)[O-])cc2)n1,-3,6,-22,-1,22,0,.,.
O=C(NCCN1CCCC1=O)C1CCC(=O)N(CCc2cccc(F)c2)C1 (stereo not given),4,4,-3,0,59*,4,-11,-2
Cc1ccc(NC(=O)OC2CC3CC2[C@H]2CCCCN2[C@H]3Cc2ccccc2)cc1 (stereo not given in full),-3,.,.,.,.,.,.,.
Oc1ccc(C=Nc2ccc(N3CCOCC3)cc2)c(O)c1,-1,3,0,18,10,-24,.,.
O=C1NC[C@H](CC2CCCCC2)N(CCc2cccc(F)c2)C1=O,-1,2,.,.,-1,1,.,.
CC(=O)N/N=C\c1cccc(OC/C=C/c2ccccc2)c1,-8,-5,-12,-1,58*,-1,-16,0
CC/C(=N\NC(=S)NC(C)C)c1ccc(OC)c(OC)c1,3,5,10,5,56*,7,2,-3
CCc1ccc2[nH]c(=O)c(CN(CCN3CCCC3)C(=O)NC3CCCCC3)cc2c1,-3,0,.,5,-2,1,18,1
C#CC(=O)CC1(CN(Cc2ccccc2)C(=O)OC(C)(C)C)CCCCC1,-1,2,.,.,-2,-14,.,.
C/C(=N\NC(=O)c1cc(-c2ccncc2)nc2ccccc12)c1ccc(N2CCOCC2)cc1,-7,-4,-16,8,111*,1,-13,0
CC(OC(=O)C1CSC2(C)CCC(=O)N12)C(=O)Nc1cccc(C#N)c1 (stereo not given),5,-5,.,.,1,-6,1,-5
Cc1ccccc1-n1c(=O)c2ccccc2n2c(=O)[nH]nc12,3,3,5,4,19,11,.,.
COC(=O)[C@]12C[C@H](CC(=O)N3CCOCC3)C(=O)N(Cc3ccco3)C1=C[C@H](C1CCCC1)O[C@@H]2C,-3,.,.,.,.,.,.,.
Cn1c(N)c(C(=O)COC(=O)c2cncc(Br)c2)c(=O)n(C)c1=O,2,1,-10,-6,61*,-1,-9,6
O=C1C=CC(=O)c2c(O)c(N3CCN(CCO)CC3)c(Cl)c(O)c21,-13,8,.,.,80*,55*,44*,8
COCCN(C(=O)CCCC(=O)Nc1ccccn1)C(C(=O)NC1CCCCC1)c1ccc(C)cc1 (stereo not given),4,-3,.,1,101*,-5,-13,-4
COc1ccc2oc(C(=O)Nc3nc(C)cs3)c(C)c2c1,6,-5,.,.,63*,-8,-2,7
CC1Cc2ccccc2N1S(=O)(=O)c1cccc(C(=O)NC2CC2)c1 (stereo not given),-10,-5,.,1,89*,-16,-2,-17
Cc1cc(S(=O)(=O)NC(C)C)ccc1OCC(=O)Nc1ccc2c(c1)OCCO2,-11,-3,5,-5,63*,5,23,-7
Cc1ccc(S(=O)(=O)N/N=C\c2cc3c(cc2Br)OCO3)cc1,-7,5,-8,12,-2,-2,.,.
O=C(Nc1ncccc1O)c1ccc(S(=O)(=O)Nc2ccccc2)cc1,-20,-4,.,.,5,7,.,.
COc1cccc(C(=O)N[C@H](C(=O)N2CCC[C@H]2C(=O)NCc2ccccc2)C2CCCCC2)c1,10,.,.,.,.,.,.,.
CCNc1nc(NCC)n2c(SCC(=O)Nc3cccc(Cl)c3)nnc2n1,.,1,.,.,59*,3,-8,2
CCOC(=O)C1=C(COC(=O)CCOc2ccc(OC)cc2)NC(=O)NC1C (stereo not given),-4,3,.,.,-9,7,-1,-12
SMILES,sPLA2-III inh,HTR2A ag,Lipid droplet,M18AAP inhibitor,Arr AP2 block,CendR NRP1 mod,Arr-AP2 CP1,GST GSH counter
CCCCCCCCC(c1nc2ccccc2[nH]1)N1CCN=C1c1cc2ccccc2[nH]1 (stereo not given),-1,-2,.,.,.,-8,.,.
COc1cc(C)ccc1OCC(=O)Nc1ccc2c(c1)OCO2,1,-3,.,.,-6,9,3,-5
COc1cc(NC(=O)COc2ccccc2)c(OC)cc1NC(C)=O,-5,0,17,2,60*,0,-1,-10
CN(C)Cc1csc(Nc2ccc(C(=O)c3ccccc3)cc2)n1,-12,-7,.,.,.,-1,.,.
COc1ccc(NC(=O)CC(C)=O)c(OC)c1,1,0,6,-1,-1,0,6,-3
COc1cc2c(cc1NC(=O)Nc1ccc(C)cc1)oc1ccccc12,-8,-2,-4,2,12,4,-8,9
O=C(NCc1ccco1)c1cccnc1Cl,3,2,7,-1,-5,1,.,.
C[C@@H](NCCCn1cnc2c(OCc3ccccc3)ncnc21)c1cccc2ccccc12,-9,-1,.,.,62*,-8,1,-4
COc1cc2c(cc1NC(=O)Nc1cccc(C)c1)oc1ccccc12,8,4,-10,-5,3,-3,14,7
COc1ccc(CC(=O)NNC(=O)c2cc(C)oc2C)cc1OC,7,4,.,.,65*,5,7,-5
COC(=O)[C@]12C[C@H](CC(=O)NCc3cccs3)C(=O)N(Cc3cccc4ccccc34)C1=C[C@H](C(C)C)O[C@@H]2C1CC1,-16,.,.,.,.,.,.,.
Cc1ccccc1NC(=S)NCCc1ccccc1,11,2,3,8,-16,-17,.,.
Cc1ccc(NC(=O)COC(=O)C2CSC3(C)CCC(=O)N23)c(C)c1 (stereo not given),10,1,.,.,69*,-4,-8,-3
